Data taken from ChEMBL document CHEMBL2176883, “Aminopiperidine sulfonamide Cav2.2 channel inhibitors for the treatment of chronic pain” (J Med Chem, 2012).
One block for each compound: values may come before it.

How the values were obtained:
Cav1.2 [1] = target: T1, Cav1.2 (Homo sapiens, UniProt Q13936); test: Inhibition of Cav1.2 assessed as inhibition of calcium flux at 1 uM by cell based FLIPR assay
Summary of the method: (§1)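 Cav1.2 counterscreen using a related calcium-influx FLIPR assay, run as % inhibition at single concentrations or as a titration.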

[2] = target: T2, Voltage-dependent N-type calcium channel subunit alpha-1B (Homo sapiens, UniProt Q00975); test: Inhibition of Cav2.2 expressed HEK293 cells assessed as inhibition of calcium flux at 1 uM by FLIPR assay; assay type: cell-based
Summary of the method: (§2)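 Calcium influx was read with a calcium-sensitive dye on FLIPR Tetra in CBK cells expressing α1B-1, α2-δ and β3a with Kir2.3. Cells were preincubated with compound in 30 mM K+, then channels were opened by 1:1 addition of 140 mM K+ solution. Compounds were screened at 1 μM, then titrated over 10 points (0.001–30 μM) in quadruplicate, mean ± SD. Values are averages of n ≥ 3.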

Cav1.2 [3] = target: T1, Cav1.2; test: Inhibition of Cav1.2 assessed as inhibition of calcium flux at 3 uM by cell based FLIPR assay; summary of the method: as §1
Rattus norvegicus [4] = test: Analgesic activity in rat SNL neuropathic pain model assessed as reversal of mechanical allodynia at 10 mg/kg, po after 1 hr; assay type: functional
Rattus norvegicus [5] = test: Antinociceptive activity in rat assessed as reversal of complete Freund's adjuvant-induced pain at 30 mg/kg, po after 3 hrs; assay type: functional
Summary of the method: (§3)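 In the rat CFA inflammatory pain model, compound was given orally at 30 mg/kg and allodynia was read at 1 and 3 h postdose. Average % reversal = (postdose − predose)/(preinjury − predose) for each rat, n = 6. Plasma exposure at 3 h was measured in satellite rats (n = 2).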

Rattus norvegicus [6] = test: Antinociceptive activity in rat assessed as reversal of complete Freund's adjuvant-induced pain at 30 mg/kg, po after 1 hr; assay type: functional; summary of the method: as §3
[7] = Plasma clearance in rat at 3 mg/kg, po and 1 mg/kg, iv; assay type: ADME, organism-based
Summary of the method: (§4)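 Rat pharmacokinetics from iv and po arms: 0.6 mg/kg iv with 1.8 mg/kg po, or 1 mg/kg iv with 3 mg/kg po. AUC was normalized to po dose (μM·h·kg/mg). Clearance (mL/min/kg) and half-life come from the iv arm, and F% is oral bioavailability.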

[8] = Metabolic stability in human liver microsomes assessed as compound remaining at 1 uM after 1 hr; assay type: ADME, Microsome; details: read-out: Stability
Summary of the method: (§5)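 Compound at 1 μM was incubated with human or rat liver microsomes (1 mg/mL) for 1 h, and the percentage of parent remaining was determined.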

[9] = Oral bioavailability in rat at 3 mg/kg; assay type: ADME, organism-based; details: in vivo; summary of the method: as §4
[10] = Plasma concentration in rat complete Freund's adjuvant-induced pain model at 30 mg/kg, po after 3 hrs; assay type: ADME, organism-based; parameters: dose 30 mg/kg, route oral
Summary of the method: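 Satellite rats in CFA inflammatory pain study, 30 mg/kg po; plasma exposure (μM) at 3 h, n = 2, standard deviation.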

[11] = target: T2, Voltage-dependent N-type calcium channel subunit alpha-1B; test: Inhibition of Cav2.2 expressed HEK293 cells assessed as inhibition of calcium flux by FLIPR assay in presence of 30 mM of potassium; assay type: cell-based; summary of the method: as §2
hERG [12] = target: T3, hERG (Homo sapiens, UniProt Q12809); test: Displacement of [35S]-MK-0499 from human ERG at 10 uM; details: probe [35S]-MK-0499
Summary of the method: (§6)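 hERG binding was measured as displacement of 35S-labeled MK-0499 at single test concentrations.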

[13] = Half life in rat at 3 mg/kg, po and 1 mg/kg, iv; assay type: ADME, organism-based; details: in vivo; summary of the method: as §4
hERG [14] = target: T3, hERG; test: Displacement of [35S]-MK-0499 from human ERG at 1 uM; details: probe [35S]-MK-0499; summary of the method: as §6
Rattus norvegicus [15] = test: Dose normalized AUC in rat at 3 mg/kg, po and 1 mg/kg, iv; assay type: ADME, organism-based; details: in vivo; summary of the method: as §4
[16] = Metabolic stability in rat liver microsomes assessed as compound remaining at 1 uM after 1 hr; assay type: ADME, Microsome; details: read-out: Stability; summary of the method: as §5
[17] = target: Voltage-dependent L-type calcium channel subunit alpha-1C (Homo sapiens, UniProt Q13936); test: Inhibition of Cav1.2 assessed as inhibition of calcium flux by cell based FLIPR assay; summary of the method: as §1
[18] = Oral bioavailability in rat; assay type: ADME, organism-based; details: in vivo; summary of the method: as §4
[19] = Plasma clearance in rat; assay type: ADME, organism-based; summary of the method: as §4
Rattus norvegicus [20] = test: Dose normalized AUC in po dosed rat; assay type: ADME, organism-based; details: in vivo; summary of the method: as §4
[21] = target: T2, Voltage-dependent N-type calcium channel subunit alpha-1B; test: Inhibition of Cav2.2 expressed HEK293 cells assessed as inhibition of calcium flux by FLIPR assay in presence of 4 mM of potassium; assay type: cell-based
Summary of the method: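 HEK-293-derived CBK cells coexpress α1B-1, α2-δ and β3a with Kir2.3. Compound was incubated in 4 mM K+ bath, holding about −90 mV. Ca2+ influx was read with a Ca-sensitive dye on FLIPR Tetra. Ten-point titrations ran 0.001–30 μM in quadruplicate, averaged ± SD to give IC50.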

Rattus norvegicus [22] = test: Dose normalized AUC in rat at 1.8 mg/kg, po and 0.6 mg/kg, iv; assay type: ADME, organism-based; details: in vivo; summary of the method: as §4
Rattus norvegicus [23] = test: Antinociceptive activity in rat assessed as reversal of complete Freund's adjuvant-induced pain at 3 mg/kg, iv after 3 hrs; assay type: functional
Rattus norvegicus [24] = test: Antinociceptive activity in rat assessed as reversal of complete Freund's adjuvant-induced pain at 3 mg/kg, iv after 1 hr; assay type: functional
[25] = Plasma concentration in rat SNL neuropathic pain model at 10 mg/kg, po after 3.5 hrs; assay type: ADME, organism-based; parameters: dose 10 mg/kg, route oral
Rattus norvegicus [26] = test: Analgesic activity in rat SNL neuropathic pain model assessed as reversal of mechanical allodynia at 10 mg/kg, po after 3 hrs; assay type: functional

T1 sequence (Q13936 whole entry): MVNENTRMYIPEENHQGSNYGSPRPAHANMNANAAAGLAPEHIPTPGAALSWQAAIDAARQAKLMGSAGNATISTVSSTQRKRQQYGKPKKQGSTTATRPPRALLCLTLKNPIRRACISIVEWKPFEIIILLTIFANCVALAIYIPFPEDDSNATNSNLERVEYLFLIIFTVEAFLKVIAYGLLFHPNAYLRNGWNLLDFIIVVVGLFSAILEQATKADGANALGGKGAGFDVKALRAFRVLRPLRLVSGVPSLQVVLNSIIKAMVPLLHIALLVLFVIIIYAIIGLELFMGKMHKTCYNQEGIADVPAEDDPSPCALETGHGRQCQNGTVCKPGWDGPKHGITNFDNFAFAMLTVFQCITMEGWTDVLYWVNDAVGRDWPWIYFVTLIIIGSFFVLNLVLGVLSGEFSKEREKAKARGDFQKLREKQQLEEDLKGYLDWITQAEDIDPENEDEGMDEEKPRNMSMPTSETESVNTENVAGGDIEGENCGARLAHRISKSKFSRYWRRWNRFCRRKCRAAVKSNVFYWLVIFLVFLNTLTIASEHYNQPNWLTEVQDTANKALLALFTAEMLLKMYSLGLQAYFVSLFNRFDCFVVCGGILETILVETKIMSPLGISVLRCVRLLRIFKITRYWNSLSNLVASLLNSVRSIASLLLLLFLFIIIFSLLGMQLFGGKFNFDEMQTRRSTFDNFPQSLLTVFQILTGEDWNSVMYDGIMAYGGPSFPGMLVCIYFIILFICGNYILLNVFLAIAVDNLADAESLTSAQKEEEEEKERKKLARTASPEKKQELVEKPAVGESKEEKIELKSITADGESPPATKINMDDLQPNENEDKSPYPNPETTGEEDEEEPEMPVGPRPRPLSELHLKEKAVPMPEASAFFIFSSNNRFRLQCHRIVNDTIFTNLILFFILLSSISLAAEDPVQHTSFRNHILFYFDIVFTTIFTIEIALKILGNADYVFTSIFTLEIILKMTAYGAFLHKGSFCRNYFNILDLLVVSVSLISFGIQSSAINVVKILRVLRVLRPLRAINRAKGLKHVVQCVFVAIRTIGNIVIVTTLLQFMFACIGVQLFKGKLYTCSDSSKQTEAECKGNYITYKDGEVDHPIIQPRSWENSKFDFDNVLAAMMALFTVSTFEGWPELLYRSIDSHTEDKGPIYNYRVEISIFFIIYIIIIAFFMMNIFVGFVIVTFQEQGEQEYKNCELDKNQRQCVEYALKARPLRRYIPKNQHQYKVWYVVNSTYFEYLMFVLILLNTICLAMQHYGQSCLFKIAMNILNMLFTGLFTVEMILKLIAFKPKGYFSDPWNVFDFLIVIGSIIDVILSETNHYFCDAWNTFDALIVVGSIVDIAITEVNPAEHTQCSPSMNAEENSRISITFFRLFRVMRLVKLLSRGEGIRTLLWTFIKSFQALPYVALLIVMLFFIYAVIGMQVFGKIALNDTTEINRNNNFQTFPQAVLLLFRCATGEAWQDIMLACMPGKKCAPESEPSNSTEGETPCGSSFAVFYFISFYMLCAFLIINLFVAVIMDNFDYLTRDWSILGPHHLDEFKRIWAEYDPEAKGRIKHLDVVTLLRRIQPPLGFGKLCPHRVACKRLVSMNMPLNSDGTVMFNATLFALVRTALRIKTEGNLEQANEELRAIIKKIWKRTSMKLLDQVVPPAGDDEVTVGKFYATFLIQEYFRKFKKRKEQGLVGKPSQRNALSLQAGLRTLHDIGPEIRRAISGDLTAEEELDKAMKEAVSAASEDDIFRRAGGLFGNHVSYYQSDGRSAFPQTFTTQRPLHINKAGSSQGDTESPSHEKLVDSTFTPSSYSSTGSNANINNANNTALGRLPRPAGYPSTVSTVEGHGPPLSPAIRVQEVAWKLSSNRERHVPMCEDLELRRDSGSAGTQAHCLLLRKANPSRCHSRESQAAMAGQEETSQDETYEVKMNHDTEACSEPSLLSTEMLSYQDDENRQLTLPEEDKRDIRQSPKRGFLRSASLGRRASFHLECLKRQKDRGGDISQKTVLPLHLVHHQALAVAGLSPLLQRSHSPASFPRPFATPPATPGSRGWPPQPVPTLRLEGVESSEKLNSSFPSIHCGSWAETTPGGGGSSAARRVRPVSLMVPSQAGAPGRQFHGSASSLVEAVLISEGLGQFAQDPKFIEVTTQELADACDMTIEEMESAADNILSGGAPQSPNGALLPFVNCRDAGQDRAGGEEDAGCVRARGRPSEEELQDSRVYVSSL
T3 sequence (Q12809 whole entry): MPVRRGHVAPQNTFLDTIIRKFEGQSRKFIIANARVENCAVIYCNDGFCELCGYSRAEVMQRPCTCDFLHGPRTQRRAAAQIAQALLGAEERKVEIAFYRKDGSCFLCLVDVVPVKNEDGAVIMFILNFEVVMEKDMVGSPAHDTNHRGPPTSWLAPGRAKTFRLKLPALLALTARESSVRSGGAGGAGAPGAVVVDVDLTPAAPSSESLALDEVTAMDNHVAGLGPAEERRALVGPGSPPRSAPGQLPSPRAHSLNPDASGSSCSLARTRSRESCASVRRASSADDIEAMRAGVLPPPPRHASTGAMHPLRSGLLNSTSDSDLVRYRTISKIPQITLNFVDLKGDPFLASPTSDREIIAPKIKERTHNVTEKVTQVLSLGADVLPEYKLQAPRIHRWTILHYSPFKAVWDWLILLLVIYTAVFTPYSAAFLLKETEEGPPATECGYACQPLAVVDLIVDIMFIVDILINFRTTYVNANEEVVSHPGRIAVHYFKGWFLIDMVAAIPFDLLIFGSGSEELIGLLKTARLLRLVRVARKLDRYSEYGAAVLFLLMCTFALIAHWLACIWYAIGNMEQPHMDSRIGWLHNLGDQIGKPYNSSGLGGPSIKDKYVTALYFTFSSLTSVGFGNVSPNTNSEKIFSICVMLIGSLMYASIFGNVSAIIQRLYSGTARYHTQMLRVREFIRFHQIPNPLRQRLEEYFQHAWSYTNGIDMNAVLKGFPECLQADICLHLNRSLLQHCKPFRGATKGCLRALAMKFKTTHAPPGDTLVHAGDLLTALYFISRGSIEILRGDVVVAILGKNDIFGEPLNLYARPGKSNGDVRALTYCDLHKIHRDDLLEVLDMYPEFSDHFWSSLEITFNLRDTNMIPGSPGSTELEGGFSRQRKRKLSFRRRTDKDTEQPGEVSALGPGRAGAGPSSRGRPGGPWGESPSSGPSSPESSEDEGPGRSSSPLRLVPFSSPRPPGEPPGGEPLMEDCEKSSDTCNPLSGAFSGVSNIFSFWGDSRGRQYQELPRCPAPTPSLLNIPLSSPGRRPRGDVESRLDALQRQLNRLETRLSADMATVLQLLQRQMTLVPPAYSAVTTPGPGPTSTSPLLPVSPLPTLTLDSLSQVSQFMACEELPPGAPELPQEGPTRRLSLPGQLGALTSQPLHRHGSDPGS
Sequence of Voltage-dependent L-type calcium channel subunit alpha-1C (Q13936 whole entry): as the sequence (Q13936 whole entry) above

Structure (SMILES): NC(=O)c1ccccc1C(=O)N1CCC(N(C2CC2)S(=O)(=O)c2cccc(C(F)(F)F)c2)CC1
inhibition at 1 µM (Cav1.2 [1]): 11%
inhibition [2]: 15%
inhibition at 3 µM (Cav1.2 [3]): 17%

Structure (SMILES): CS(=O)(=O)c1ccc(F)cc1C(=O)N1CCC(N(C2CC2)S(=O)(=O)c2ccccc2C(F)(F)F)CC1
inhibition [2]: 17%

Structure (SMILES): COc1ccc2cc([C@H](C)C(=O)O)ccc2c1 [NAPROXEN]
Activity (Rattus norvegicus [4]): 47%

Structure (SMILES): CS(=O)(=O)c1ccc(F)cc1C(=O)N1CCC(N(C2CC2)S(=O)(=O)c2cc(C(F)(F)F)ccc2F)CC1
IC50 [11]: 2500 nM

Structure (SMILES): NS(=O)(=O)c1cccc(C(F)(F)F)c1
Activity (Rattus norvegicus [5]): 44%
Activity (Rattus norvegicus [6]): 53%
concentration at 3.5 h [25]: 35.6 µM
Activity (Rattus norvegicus [26]): 36%
Activity (Rattus norvegicus [4]): 27%

Now from value to compound, other results behind:

clearance [7]: 36 mL/min/kg
remaining at 1 h, 1 µM [8]: 73%
bioavailability [9]: 100%
concentration at 3 h [10]: 2.4 µM
IC50 [11]: 660 nM
half-life [13]: 0.91 h
AUC/dose (Rattus norvegicus [15]): 1.06 µM·kg·h/mg
remaining at 1 h, 1 µM [16]: 45%
Structure (SMILES): CS(=O)(=O)c1ccccc1C(=O)N1CCC(N(C2CC2)S(=O)(=O)c2cccc(C(F)(F)F)c2)CC1
inhibition at 1 µM (Cav1.2 [1]): 19%
Activity (Rattus norvegicus [5]): 45%
Activity (Rattus norvegicus [6]): 47%
inhibition at 10 µM (hERG [12]): 67%
inhibition at 1 µM (hERG [14]): 1%
inhibition at 3 µM (Cav1.2 [3]): 39%

bioavailability [18]: 4%
clearance [19]: 169 mL/min/kg
IC50 [11]: 120 nM
AUC/dose (Rattus norvegicus [20]): 0.007 µM·kg·h/mg
IC50 [21]: 4800 nM
Structure (SMILES): CCCN(C1CCN(Cc2c(OC)cccc2OC)CC1)S(=O)(=O)c1cccc(C(F)(F)F)c1
IC50 [17]: 3200 nM
inhibition at 1 µM (hERG [14]): 91%

inhibition [2]: 42%
Structure (SMILES): O=C(c1ccccc1)N1CCC(N(C2CC2)S(=O)(=O)c2cccc(C(F)(F)F)c2)CC1

inhibition [2]: 0%
Structure (SMILES): CS(=O)(=O)c1ccc(F)cc1C(=O)N1CCC(N(C2CC2)S(=O)(=O)c2ccc(OC(F)(F)F)cc2)CC1

AUC/dose (Rattus norvegicus [22]): 0.23 µM·kg·h/mg
clearance [7]: 65 mL/min/kg
remaining at 1 h, 1 µM [8]: 1%
bioavailability [9]: 47%
IC50 [11]: 120 nM
half-life [13]: 1.6 h
remaining at 1 h, 1 µM [16]: 21%
Structure (SMILES): O=C(c1ccccc1OC(F)(F)F)N1CCC(N(C2CC2)S(=O)(=O)c2cccc(C(F)(F)F)c2)CC1
Activity (Rattus norvegicus [23]): 17%
inhibition at 10 µM (hERG [12]): 75%
Activity (Rattus norvegicus [24]): 23%
inhibition at 1 µM (hERG [14]): 21%

IC50 [11]: 370 nM
Structure (SMILES): O=C(c1cccc(OC(F)(F)F)c1)N1CCC(N(C2CC2)S(=O)(=O)c2cccc(C(F)(F)F)c2)CC1
inhibition at 1 µM (Cav1.2 [1]): 60%
inhibition at 10 µM (hERG [12]): 72%
inhibition at 1 µM (hERG [14]): 4%
inhibition at 3 µM (Cav1.2 [3]): 78%

IC50 [11]: 1100 nM
Structure (SMILES): CS(=O)(=O)c1ccc(F)cc1C(=O)N1CCC(N(C2CC2)S(=O)(=O)c2cccc(OC(F)(F)F)c2)CC1

inhibition [2]: 0%
Structure (SMILES): CS(=O)(=O)c1cccc(S(=O)(=O)N(C2CC2)C2CCN(C(=O)c3cc(F)ccc3S(C)(=O)=O)CC2)c1
